From ChEMBL document CHEMBL1124476, “1-(2-aminoethyl)-6-aryl-4H- [1,2,4]triazolo[4,3-a][1,4]benzodiazepines with diuretic and natriuretic activity” (J Med Chem, 1989)

Key:
[1] = Diuretic activity at 40 mg/kg (screening dose-100.8 umol/kg) in […] in a one stage experiment; T/C = urine vol of treated rats / urine vol of control rats; type: functional
Procedure, shortened: (§1)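 40 mg/kg given by gavage in 25 mL/kg 0.9% saline with 0.5% (carboxymethyl)cellulose. Four rats per agent, two per metabolism cage; 20 controls; 5 h urine. T/C = treated/control urine volume. Stage-1 T/C of 1.66 or more leads to stage 2; product T/C1·T/C2 of 3.34 or more counts as active.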

[2] = Diuretic activity at 40 mg/kg (screening dose-105.3 umol/kg) in […] in a one stage experiment; T/C = urine vol of treated rats / urine vol of control rats; type: functional; procedure, shortened: as §1
Rattus norvegicus [3] = assay: Mean excretion of sodium in conscious rats at a dose of 100 mg/kg given orally; type: ADME, organism-based; design: dose 100 mg/kg, route oral; settings: in vivo, po
Procedure, shortened: (§2)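 Male Sprague-Dawley rats, about 160 g, fasted 24 h and water withheld 1 1/2 h beforehand; food and water withheld during the test. Dosing by gavage with 25 mL/kg 0.9% saline containing 0.5% (carboxymethyl)cellulose, agent dissolved or suspended. Three cages of two rats each per dose, held in metabolism cages. Urine collected over 5 h. Volume given in mL, Na+ in mequiv. Significance versus control at P < 0.05.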

Rattus norvegicus [4] = assay: Mean excretion of chloride in conscious rats at a dose of 3.0 mg/kg given orally; type: ADME, organism-based; design: dose 3 mg/kg, route oral; settings: in vivo, po
Procedure, shortened: (§3)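 Secondary dose-response in male Sprague-Dawley rats (~160 g), fasted and hydrated as in the primary screen. Oral gavage at 0.3-100 mg/kg in 25 mL/kg saline/0.5% CMC, three cages of two rats per dose. Urine collected 5 h; Na, K, Cl, HCO3 measured. Values are mean excretion (mequiv), compared with controls at P < 0.05.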

Rattus norvegicus [5] = assay: Mean excretion of sodium in conscious rats at a dose of 30 mg/kg given orally; type: ADME, organism-based; design: dose 30 mg/kg, route oral; settings: in vivo, po; procedure, shortened: as §2
Rattus norvegicus [6] = assay: Mean excretion of sodium in conscious rats at a dose of 0.3 mg/kg given orally; type: ADME, organism-based; design: dose 0.3 mg/kg, route oral; settings: in vivo, po; procedure, shortened: as §2
Rattus norvegicus [7] = assay: Mean excretion of chloride in conscious rats at a dose of 10 mg/kg given orally; type: ADME, organism-based; design: dose 10 mg/kg, route oral; settings: in vivo, po; procedure, shortened: as §3
Rattus norvegicus [8] = assay: Mean excretion of chloride in conscious rats at a dose of 100 mg/kg given orally; type: ADME, organism-based; design: dose 100 mg/kg, route oral; settings: in vivo, po; procedure, shortened: as §3
Rattus norvegicus [9] = assay: Mean excretion of potassium in conscious rats at a dose of 30 mg/kg given orally; type: ADME, organism-based; design: dose 30 mg/kg, route oral; settings: in vivo, po; procedure, shortened: as §3
Rattus norvegicus [10] = assay: Mean excretion of chloride in conscious rats at a dose of 1.0 mg/kg given orally; type: ADME, organism-based; design: dose 1 mg/kg, route oral; settings: in vivo, po; procedure, shortened: as §3
Rattus norvegicus [11] = assay: Mean excretion of sodium in conscious rats at a dose of 10 mg/kg given orally; type: ADME, organism-based; design: dose 10 mg/kg, route oral; settings: in vivo, po; procedure, shortened: as §2
Rattus norvegicus [12] = assay: Mean excretion of potassium in conscious rats at a dose of 0.3 mg/kg given orally; type: ADME, organism-based; design: dose 0.3 mg/kg, route oral; settings: in vivo, po; procedure, shortened: as §3
[13] = Diuretic activity at 40 mg/kg (screening dose-82.2 umol/kg) in […] in a one stage experiment; T/C = urine vol of treated rats / urine vol of control rats; type: functional; procedure, shortened: as §1
Rattus norvegicus [14] = assay: Mean excretion of potassium in conscious rats at a dose of 3.0 mg/kg given orally; type: ADME, organism-based; design: dose 3 mg/kg, route oral; settings: in vivo, po; procedure, shortened: as §3
Rattus norvegicus [15] = species: Rattus norvegicus; assay: […]; type: ADME, organism-based, Urine; design: dose 3 mg/kg, route oral; settings: in vivo, po, 3 mg/kg; procedure, shortened: as §2
Rattus norvegicus [16] = assay: Mean excretion of […] in conscious rats at a dose of 1.0 mg/kg given orally; type: ADME, organism-based; design: dose 1 mg/kg, route oral; settings: in vivo, po; procedure, shortened: as §2
Rattus norvegicus [17] = assay: Mean excretion of sodium in conscious rats at a dose of 3.0 mg/kg given orally; type: ADME, organism-based; design: dose 3 mg/kg, route oral; settings: in vivo, po; procedure, shortened: as §2
Rattus norvegicus [18] = assay: Mean excretion of potassium in conscious rats at a dose of 1.0 mg/kg given orally; type: ADME, organism-based; design: dose 1 mg/kg, route oral; settings: in vivo, po; procedure, shortened: as §3
[19] = Diuretic activity at 40 mg/kg (screening dose-82.2 umol/kg) in […] in a two stage experiment; T/C1.2 = urine vol of treated rats / urine vol of control rats; type: functional; procedure, shortened: as §1
Rattus norvegicus [20] = species: Rattus norvegicus; assay: […]; type: ADME, organism-based, Urine; design: dose 30 mg/kg, route oral; settings: in vivo, po, 30 mg/kg; procedure, shortened: as §2
Rattus norvegicus [21] = assay: Mean excretion of chloride in conscious rats at a dose of 30 mg/kg given orally; type: ADME, organism-based; design: dose 30 mg/kg, route oral; settings: in vivo, po; procedure, shortened: as §3
Rattus norvegicus [22] = assay: Mean excretion of potassium in conscious rats at a dose of 100 mg/kg given orally; type: ADME, organism-based; design: dose 100 mg/kg, route oral; settings: in vivo, po; procedure, shortened: as §3
Rattus norvegicus [23] = assay: Mean excretion of potassium in conscious rats at a dose of 10 mg/kg given orally; type: ADME, organism-based; design: dose 10 mg/kg, route oral; settings: in vivo, po; procedure, shortened: as §3
Rattus norvegicus [24] = species: Rattus norvegicus; assay: […]; type: ADME, organism-based, Urine; design: dose 0.3 mg/kg, route oral; settings: in vivo, po, 0.3 mg/kg
Procedure, shortened: (§4)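 Dose-response test in male Sprague-Dawley rats of about 160 g, fasted 24 h, with water withheld 1½ h before and during the test. Each rat got a single gavage of 25 mL/kg 0.9% saline with 0.5% carboxymethylcellulose carrying the agent (0.3–100 mg/kg range). Rats were housed two per metabolism cage, and urine was collected for 5 h. Mean urine volume (mL) was compared with controls (P < 0.05).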

Rattus norvegicus [25] = species: Rattus norvegicus; assay: […]; type: ADME, organism-based, Urine; design: dose 10 mg/kg, route oral; settings: in vivo, po, 10 mg/kg; procedure, shortened: as §2
Rattus norvegicus [26] = assay: Mean excretion of Cl- in conscious rats at a dose of 0.3 mg/kg given orally; type: ADME, organism-based, Urine; design: dose 0.3 mg/kg, route oral; settings: in vivo, po; procedure, shortened: as §4
Rattus norvegicus [27] = species: Rattus norvegicus; assay: […]; type: ADME, organism-based, Urine; design: dose 1 mg/kg, route oral; settings: in vivo, po, 1 mg/kg; procedure, shortened: as §4
Rattus norvegicus [28] = species: Rattus norvegicus; assay: […]; type: ADME, organism-based, Urine; design: dose 100 mg/kg, route oral; settings: in vivo, po, 100 mg/kg; procedure, shortened: as §2
[29] = Diuretic activity at 40 mg/kg (screening dose-77.5 umol/kg) in […] in a one stage experiment; T/C = urine vol of treated rats / urine vol of control rats; type: functional; procedure, shortened: as §1
[30] = Diuretic activity at 40 mg/kg (screening dose-61.3 umol/kg) in […] in a one stage experiment; T/C = urine vol of treated rats / urine vol of control rats; type: functional; procedure, shortened: as §1

C=C(c1ccccc1)c1nnc2n1-c1ccc(Cl)cc1C(c1ccccc1)=NC2
T/C 1 [1]: 0.76

CC(CN(C)C)c1nnc2n1-c1ccc(Cl)cc1C(c1ccccc1)=NC2 (stereo not given)
T/C 1 [2]: 1.25

CN(C)CC(c1ccccc1)c1nnc2n1-c1ccc(Br)cc1C(c1ccccc1)=NC2 (stereo not given)
Mean excretion of Na+ (Rattus norvegicus [3]): 1.16 m equiv
Mean excretion of Cl- (Rattus norvegicus [4]): 0.6 m equiv
Mean excretion of Na+ (Rattus norvegicus [5]): 1.18 m equiv
Mean excretion of Na+ (Rattus norvegicus [6]): 0.63 m equiv
Mean excretion of Cl- (Rattus norvegicus [7]): 0.78 m equiv
Mean excretion of Cl- (Rattus norvegicus [8]): 1.01 m equiv
Mean excretion of K+ (Rattus norvegicus [9]): 0.17 m equiv
Mean excretion of Cl- (Rattus norvegicus [10]): 0.62 m equiv
Mean excretion of Na+ (Rattus norvegicus [11]): 0.74 m equiv
Mean excretion of K+ (Rattus norvegicus [12]): 0.24 m equiv
T/C 1 [13]: 2.17
Mean excretion of K+ (Rattus norvegicus [14]): 0.17 m equiv
Mean urine volume (Rattus norvegicus [15]): 3.4 mL
Mean excretion of Na+ (Rattus norvegicus [16]): 0.64 m equiv
Mean excretion of Na+ (Rattus norvegicus [17]): 0.53 m equiv
Mean excretion of K+ (Rattus norvegicus [18]): 0.21 m equiv
T/C 1.2 [19]: 4.73
Mean urine volume (Rattus norvegicus [20]): 8.5 mL
Mean excretion of Cl- (Rattus norvegicus [21]): 1.16 m equiv
Mean excretion of K+ (Rattus norvegicus [22]): 0.15 m equiv
Mean excretion of K+ (Rattus norvegicus [23]): 0.17 m equiv
Mean urine volume (Rattus norvegicus [24]): 4.29 mL
Mean urine volume (Rattus norvegicus [25]): 5.1 mL
Mean excretion of Cl- (Rattus norvegicus [26]): 0.72 m equiv
Mean urine volume (Rattus norvegicus [27]): 3.59 mL
Mean urine volume (Rattus norvegicus [28]): 7.74 mL

Clc1ccc2c(c1)C(c1ccccc1)=NCc1nnc(C(CN3CCOCC3)c3ccccc3)n1-2 (stereo not given)
T/C 1 [29]: 1.46

CN1CCN(CC(c2ccccc2)c2nnc3n2-c2ccc(Cl)cc2C(c2ccccc2)=NC3)CC1.I (stereo not given)
T/C 1 [30]: 1.02
